The source of these data is ChEMBL document CHEMBL1773057, “Design, synthesis and in vitro antimicrobial evaluation of novel Imidazo[1,2-a]pyridine and imidazo[2,1-b][1,3]benzothiazole motifs” (2011).

Values after ≈ are worked out from the molar mass of the structure shown.

What all share (type): functional
In assay [1] the test system is Escherichia coli. Nature of the assay: Antimicrobial activity against Escherichia coli after 24 hrs by broth microdilution method. The procedure, abridged: (§1)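 Broth microdilution. Bacteria were grown on Mueller-Hinton agar and diluted in Mueller-Hinton broth. Compounds were made as 1000 µg/mL stocks in 50% DMSO/H₂O and added to wells as two-fold dilutions starting at 500 µg/mL, then inoculated. Sealed plates were incubated at 37 °C for 24 h in a humid chamber. MIC was the lowest concentration with no visible turbidity.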

The test system of assay [2] is Aspergillus flavus. Nature of the assay: Antimicrobial activity against Aspergillus flavus after 48 hrs by broth microdilution method. The procedure, abridged: (§2)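 Fungi were grown on Sabouraud dextrose agar. Inocula were prepared in Sabouraud liquid medium at 37 °C for 12 h, then diluted in RPMI-1640 with L-glutamine, MOPS-buffered at pH 7. Compounds were made as 1000 µg/mL stocks in 50% DMSO/H₂O and tested as two-fold dilutions from 500 µg/mL. Sealed plates were incubated at 37 °C for 48 h in a humid chamber. MIC was the lowest concentration without visible turbidity.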

Assay [3] deals with Pseudomonas aeruginosa. Nature of the assay: Antimicrobial activity against Pseudomonas aeruginosa after 24 hrs by broth microdilution method. The procedure, abridged: as §1
Assay [4] deals with Priestia megaterium. The assay is described as follows: Antimicrobial activity against Bacillus megaterium after 24 hrs by broth microdilution method. The procedure, abridged:
as §1

The subject of assay [5] is Nannizzia gypsea. The assay is described as follows: Antimicrobial activity against Microsporum gypseum after 48 hrs by broth microdilution method. The procedure, abridged: as §2
Assay [6] concerns Candida parapsilosis. Nature of the assay: Antimicrobial activity against Candida parapsilosis after 48 hrs by broth microdilution method. To be noted: Lodderomyces parapsilosis. The procedure, abridged: as §2
The subject of assay [7] is Candida albicans. The assay is described as follows: Antimicrobial activity against Candida albicans after 48 hrs by broth microdilution method. The procedure, abridged:
as §2

Assay [8] relates to Staphylococcus aureus. The assay is described as follows: Antimicrobial activity against Staphylococcus aureus after 24 hrs by broth microdilution method. In a few lines: as §1
Assay [9] has as its system Klebsiella aerogenes. Nature of the assay: Antimicrobial activity against Enterobacter aerogenes after 24 hrs by broth microdilution method. The procedure, abridged: as §1
For assay [10], the system named is Enterococcus faecalis. Nature of the assay: Antimicrobial activity against Enterococcus faecalis after 24 hrs by broth microdilution method. The procedure, abridged: as §1

Turning to `Cc1ccc2nc(-c3ccc4nc(-c5cnc6ccc(Br)cc6c5)c(Nc5ccc(F)cc5)n4c3)[nH]c2c1`, the minimum inhibitory concentration (MIC) in [1] is 6.21 µg/mL (≈ 11 µM); in assay [2] it was 15.4 µg/mL (≈ 27.4 µM); in assay [3], 5.45 µg/mL (≈ 9.67 µM); in assay [4], 7.54 µg/mL (≈ 13.4 µM); in assay [5], 17.5 µg/mL (≈ 31.1 µM); in assay [6], 15.5 µg/mL (≈ 27.6 µM). Besides, the MIC turned out to be 16.4 µg/mL (≈ 29 µM) in [7], 7.43 µg/mL (≈ 13.2 µM) in [8], 5.35 µg/mL (≈ 9.5 µM) in assay [9] and 7.34 µg/mL (≈ 13 µM) in assay [10].
As for `Cc1ccc(-c2nnc(-c3ccc4nc(-c5c[nH]c6ccc(Br)cc56)c(Nc5ccc(F)cc5)n4c3)o2)cc1`, the MIC came out at 6.72 µg/mL (≈ 11.6 µM) in [1]; 6.55 µg/mL (≈ 11.3 µM) in assay [2]; 5.64 µg/mL (≈ 9.73 µM) in assay [3]; 6.44 µg/mL (≈ 11.1 µM) in [4]; 13.4 µg/mL (≈ 23.1 µM) in assay [5]; 10.4 µg/mL (≈ 18 µM) in [6]. Also, the MIC amounted to 11.6 µg/mL (≈ 20.1 µM) in [7], 3.13 µg/mL (≈ 5.4 µM) in assay [8], 4.42 µg/mL (≈ 7.63 µM) in [9] and 7.56 µg/mL (≈ 13 µM) in [10].
Regarding `Fc1ccc(Nc2c(-c3c[nH]c4ccc(Br)cc34)nc3sc4cc(F)ccc4n23)cc1`, the MIC worked out at 0.44 µg/mL (≈ 0.888 µM) in assay [1]; 2.13 µg/mL (≈ 4.3 µM) in assay [2]; 0.53 µg/mL (≈ 1.07 µM) in [3]; 1.69 µg/mL (≈ 3.41 µM) in assay [4]; 3.15 µg/mL (≈ 6.36 µM) in assay [5]; 2.32 µg/mL (≈ 4.68 µM) in assay [6]. For the same molecule, the MIC in [7] is 2.23 µg/mL (≈ 4.5 µM); in assay [8], 0.18 µg/mL (≈ 0.363 µM); in assay [9] it was 0.32 µg/mL (≈ 0.646 µM); in assay [10], 0.87 µg/mL (≈ 1.76 µM).
Take `COc1ccc2ncc(-c3nc4sc5cc(F)ccc5n4c3Nc3ccc(F)cc3)cc2c1`: the minimum inhibitory concentration (MIC) in assay [1] came to 10.4 µg/mL (≈ 22.7 µM); in [2], 15.3 µg/mL (≈ 33.4 µM); in [3] it was 11.9 µg/mL (≈ 25.9 µM); in [4] it was 19.1 µg/mL (≈ 41.8 µM); in assay [5], 17.5 µg/mL (≈ 38.2 µM); in assay [6], 13.6 µg/mL (≈ 29.6 µM). Moreover, the MIC was found to be 11.2 µg/mL (≈ 24.4 µM) in [7], 12.4 µg/mL (≈ 27.1 µM) in assay [8], 13.4 µg/mL (≈ 29.3 µM) in [9] and 11.2 µg/mL (≈ 24.4 µM) in assay [10].
Regarding `C=CC1=C(C(=O)O)N2C(=O)[C@@H](NC(=O)/C(=N\OCC(=O)O)c3csc(N)n3)[C@H]2SC1` [CEFIXIME], the MIC in assay [1] came out at 2.12 µg/mL (≈ 4.68 µM); in assay [3], 16.4 µg/mL (≈ 36.2 µM); in assay [4] it was 126 µg/mL (≈ 279 µM); in [8], 34.6 µg/mL (≈ 76.4 µM); in assay [9], 27.1 µg/mL (≈ 59.8 µM); in assay [10], 28.6 µg/mL (≈ 63 µM).
Consider `Cc1ccc2ncc(-c3nc4sc5cc(F)ccc5n4c3Nc3ccc(F)cc3)cc2c1`, for which the MIC in assay [1] is 10.4 µg/mL (≈ 23.5 µM); in assay [2], 13.4 µg/mL (≈ 30.2 µM); in [3], 9.66 µg/mL (≈ 21.8 µM); in assay [4] it was 18.6 µg/mL (≈ 42.1 µM); in [5] it was 18.4 µg/mL (≈ 41.6 µM); in assay [6], 14.4 µg/mL (≈ 32.6 µM). For the same molecule, the MIC in [7] was 12.2 µg/mL (≈ 27.5 µM); in assay [8], 8.63 µg/mL (≈ 19.5 µM); in assay [9], 9.57 µg/mL (≈ 21.6 µM); in assay [10], 9.45 µg/mL (≈ 21.4 µM).
`O=[N+]([O-])c1ccc2nc(-c3ccc4nc(-c5cnc6ccc(Br)cc6c5)c(Nc5ccc(F)cc5)n4c3)[nH]c2c1`: the MIC was 2.14 µg/mL (≈ 3.6 µM) in assay [1]; 7.63 µg/mL (≈ 12.8 µM) in [2]; 2.32 µg/mL (≈ 3.9 µM) in assay [3]; 4.12 µg/mL (≈ 6.93 µM) in assay [4]; 9.41 µg/mL (≈ 15.8 µM) in assay [5]; 5.34 µg/mL (≈ 8.98 µM) in [6]. Also, the MIC in assay [7] turned out to be 4.23 µg/mL (≈ 7.12 µM); in assay [8], 2.12 µg/mL (≈ 3.57 µM); in [9], 3.15 µg/mL (≈ 5.3 µM); in assay [10], 3.36 µg/mL (≈ 5.65 µM).
Turning to `Fc1ccc(Nc2c(-c3cnc4ccc(Br)cc4c3)nc3ccc(-c4ncc(-c5ccc(F)cc5)[nH]4)cn23)cc1`, the MIC in assay [1] came to 1.15 µg/mL (≈ 1.94 µM); in [2], 0.72 µg/mL (≈ 1.21 µM); in assay [3], 1.34 µg/mL (≈ 2.26 µM); in assay [4], 4.07 µg/mL (≈ 6.86 µM); in assay [5], 0.84 µg/mL (≈ 1.42 µM); in [6], 1.15 µg/mL (≈ 1.94 µM). Moreover, the MIC in assay [7] was 1.05 µg/mL (≈ 1.77 µM); in assay [8], 0.63 µg/mL (≈ 1.06 µM); in [9], 0.81 µg/mL (≈ 1.36 µM); in assay [10], 1.21 µg/mL (≈ 2.04 µM).
As for `Fc1ccc(Nc2c(-c3c[nH]c4ccc(Br)cc34)nc3ccc(-c4nc5ccc(F)cc5[nH]4)cn23)cc1`, the MIC in [1] came to 1.12 µg/mL (≈ 2.02 µM); in [2] it was 12.2 µg/mL (≈ 22 µM); in assay [3] it was 1.51 µg/mL (≈ 2.72 µM); in assay [4], 1.43 µg/mL (≈ 2.57 µM); in [5], 9.14 µg/mL (≈ 16.5 µM); in assay [6], 10.4 µg/mL (≈ 18.7 µM). The MIC stood at 11.3 µg/mL (≈ 20.4 µM) in assay [7], 1.12 µg/mL (≈ 2.02 µM) in assay [8], 1.15 µg/mL (≈ 2.07 µM) in assay [9] and 1.36 µg/mL (≈ 2.45 µM) in assay [10].
On to `O=[N+]([O-])c1ccc(-c2nnc(-c3ccc4nc(-c5c[nH]c6ccc(Br)cc56)c(Nc5ccc(F)cc5)n4c3)o2)cc1`, for which the MIC in [1] is 3.32 µg/mL (≈ 5.44 µM); in [2] it was 8.31 µg/mL (≈ 13.6 µM); in assay [3] it was 2.45 µg/mL (≈ 4.01 µM); in assay [4] it was 4.34 µg/mL (≈ 7.11 µM); in assay [5] it was 11.2 µg/mL (≈ 18.4 µM); in assay [6], 5.71 µg/mL (≈ 9.35 µM). Besides, the MIC was 6.63 µg/mL (≈ 10.9 µM) in assay [7], 2.45 µg/mL (≈ 4.01 µM) in [8], 3.13 µg/mL (≈ 5.13 µM) in assay [9] and 2.11 µg/mL (≈ 3.46 µM) in assay [10].
